Data: paper PMC4872390 (The American journal of Chinese medicine, 2015)
Like-named read-outs stand apart in the source and are kept apart here.

Tests used:
[1] = system: 2C19; conditions: 10 μM NBN; corresponding probe reaction; ref Linder et al., 2009; cited from earlier work
[2] = system: 3A4; conditions: 1 μM ketoconazole; corresponding probe reaction; ref Linder et al., 2009; cited from earlier work
[3] = format: in vivo; conditions: mice, ABT vs. no ABT
[4] = system: human liver microsome (HLM); assay: In vitro metabolism in human liver microsomes; format: in vitro ADME; conditions: substrate 6 μM, 60 minutes; for effect of NBN and ketoconazole together on metabolism by HLM: 10 μM NBN + 2 μM ketoconazole
Method in brief: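 Human liver microsomes at 1 mg/mL in 50 mM potassium phosphate (pH 7.4) with 1 mM NADPH and 6 μM substrate; final methanol 0.5% (v/v). Inhibitors came from DMSO stocks (DMSO at most 0.5% v/v). NBN at 10 μM and ketoconazole at 2 μM were added with the substrate. Incubated at 37°C for 1 hour, then extracted and quantitated. Three or more independent experiments.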

[5] = target: CYP 2C19 (Homo sapiens, UniProt P33261); assay: Incubation of D or DA with recombinant human CYP 2C19; format: in vitro ADME; conditions: for conversion to DOH or metabolites by 2C19 in the absence of NADPH: incubated in the absence of NADPH; for average velocity of 2C19 in the first 10 minutes: recombinant 2C19, substrate 6 μM
[6] = target: CYP 3A4 (Homo sapiens, UniProt P08684); assay: Incubation of D or DA with recombinant human CYP 3A4; format: in vitro ADME; conditions: recombinant 3A4; substrate 6 μM
[7] = format: in vivo, human
[8] = ref Zhang et al., 2015, cited from earlier work
[9] = rats; ref Song et al., 2011; cited from earlier work
[10] = rats, ref Li et al., 2013b, cited from earlier work

Chain of CYP 2C19 (P33261 whole entry): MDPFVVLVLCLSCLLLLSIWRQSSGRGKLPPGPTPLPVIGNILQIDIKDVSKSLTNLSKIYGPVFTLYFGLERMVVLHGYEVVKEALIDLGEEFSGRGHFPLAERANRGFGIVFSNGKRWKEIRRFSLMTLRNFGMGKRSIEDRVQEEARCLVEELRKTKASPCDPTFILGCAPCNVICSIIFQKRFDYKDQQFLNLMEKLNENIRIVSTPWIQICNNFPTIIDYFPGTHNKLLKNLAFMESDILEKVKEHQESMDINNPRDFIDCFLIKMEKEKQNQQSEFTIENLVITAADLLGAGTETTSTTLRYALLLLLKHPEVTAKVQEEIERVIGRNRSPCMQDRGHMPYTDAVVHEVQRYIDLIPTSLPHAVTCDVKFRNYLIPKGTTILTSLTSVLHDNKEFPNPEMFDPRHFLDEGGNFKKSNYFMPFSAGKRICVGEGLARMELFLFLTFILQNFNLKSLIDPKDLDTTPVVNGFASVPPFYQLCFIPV
Chain of CYP 3A4 (P08684 whole entry): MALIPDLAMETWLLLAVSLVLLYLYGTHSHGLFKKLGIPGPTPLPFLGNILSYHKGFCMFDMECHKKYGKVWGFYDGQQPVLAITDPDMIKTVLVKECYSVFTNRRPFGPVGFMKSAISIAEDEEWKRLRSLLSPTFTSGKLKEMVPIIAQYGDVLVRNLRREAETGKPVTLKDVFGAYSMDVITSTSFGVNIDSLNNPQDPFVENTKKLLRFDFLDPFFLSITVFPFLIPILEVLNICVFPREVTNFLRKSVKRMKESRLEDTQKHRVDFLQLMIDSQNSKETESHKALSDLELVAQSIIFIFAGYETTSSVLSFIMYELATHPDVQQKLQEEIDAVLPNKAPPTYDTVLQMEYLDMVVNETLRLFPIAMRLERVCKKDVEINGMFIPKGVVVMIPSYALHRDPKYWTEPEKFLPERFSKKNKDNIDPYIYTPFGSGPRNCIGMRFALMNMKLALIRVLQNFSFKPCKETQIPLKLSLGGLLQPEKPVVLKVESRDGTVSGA

Compound | increase of plasma level by ABT pretreatment ([3]; 1 hour after D/DA dose) | increase of prostate content by ABT pretreatment ([3]; 1 hour after D/DA dose) | increase of plasma level by ABT pretreatment ([3]; 2 hours after D/DA dose) | increase of prostate content by ABT pretreatment ([3]; 2 hours after D/DA dose) | effect of NBN and ketoconazole together on metabolism by HLM [4] | conversion to DOH or metabolites by 2C19 in the absence of NADPH [5] | average velocity of 2C19 in the first 10 minutes [5] | average velocity of 3A4 in the first 10 minutes [6] | also measured
CCC1(c2ccccc2)NC(=O)N(Cc2ccccc2)C1=O (single isomer, unassigned; (+)) [NBN, (+)-N-3-benzylnirvanol] |  |  |  |  |  |  |  |  | inhibition of 2C19 activity in HLM [1]: 55%
CC(=O)N1CCN(c2ccc(OCC3COC(Cn4ccnc4)(c4ccc(Cl)cc4Cl)O3)cc2)CC1 (centres unmarked) [ketoconazole] |  |  |  |  |  |  |  |  | inhibition of 3A4 activity in HLM [2]: 59%
C/C=C(/C)C(=O)O[C@H]1Cc2cc3ccc(=O)oc3cc2OC1(C)C [DA, decursinol angelate] | 30 fold | 18 fold | 30 fold | 48 fold | additive manner | not able to convert | 60 pmol D or DA per minute per pmol CYP | 5 pmol per minute per pmol CYP | effect of 3A4 inhibitor ketoconazole (KCZ) on metabolism by HLM ([4]; 2 μM ketoconazole, 1 mg/mL HLM): greater extent of inhibition of DA conversion to DOH and metabolite N8; effect of 2C19*17 allele on plasma AUC0–48h ([7]; human subjects by CYP SNP genotype): trend of gene-dose effect; plasma AUC0–48h compared among three racial groups (Caucasian, Hispanic, Asian) ([7]; human subjects, Kruskal-Wallis test, p<0.05): statistically different among three groups; variation in the Cmax and AUC0–48h among subjects ([8]; healthy human subjects, single dose): ≤ 60 fold
CC(C)=CC(=O)O[C@H]1Cc2cc3ccc(=O)oc3cc2OC1(C)C [D, decursin] | 32 fold | 61 fold | 26 fold | 61 fold | additive manner | not able to convert | 60 pmol D or DA per minute per pmol CYP | 4 pmol per minute per pmol CYP | effect of 2C19 inhibitor NBN on metabolism by HLM ([4]; 10 μM NBN, 1 mg/mL HLM): retarded the disappearance of D
CC1(C)Oc2cc3oc(=O)ccc3cc2C[C@@H]1O [DOH, decursinol] | 1.5–2 fold | 1.5–2 fold | 1.5–2 fold | 1.5–2 fold |  |  |  |  | absorption (AUC-oral dose vs. AUC-i.v.) [9]: ~ 45%; AUC of plasma DOH ([10]; equal moles by oral gavage): 65012 ng·h/mL; AUC ratio, DOH group vs. D/DA group ([10]; equal moles by oral gavage): ~ 2.4 fold; tmax of plasma DOH peak ([10]; oral gavage): ~ 0.7 h; urinary excretion of free DOH, share of D/DA ingested ([8]; human subjects): < 1%
